Experimental findings from ChEMBL document CHEMBL1156831, “Discovery of matrix metalloproteases selective and activated peptide-doxorubicin prodrugs as anti-tumor agents” (Bioorg Med Chem Lett, 2010) are described below.

For data set [1], the target named is 72 kDa type IV collagenase (Homo sapiens) (UniProt P08253). Briefly: Ratio Kcat to Ki for MMP2.
The target in data set [2] is Matrix metalloproteinase-9 (Homo sapiens) (UniProt P14780). The experiment in a line: Ratio Kcat to Ki for MMP9.
Data set [3] has as its target Matrix metalloproteinase-14 (Homo sapiens) (UniProt P50281). The experiment in a line: Ratio Kcat to […] for MMP14.
In data set [4] the target is Neprilysin (Homo sapiens) (UniProt P08473). The experiment in a line: Ratio Kcat to […] for neprilysin.
Data set [5] in a line: Compound remaining in mouse blood after 6 hrs. The data set is classed as ADME, tissue-based. The following applies: read-out: Stability.
The nature of data set [6]: Aqueous solubility at pH 7.4. The following applies: aqueous medium. The class given is physicochemical.
Data set [7] can be described thus: Ratio of drug level in tumor to heart in mouse bearing human HT1080 cells relative to doxorubicin. The class given is ADME. The note with it: ht-1080. In a few lines: (§1)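 Dox was measured in HT1080 xenograft tumor and in heart tissue 24 h after a single iv dose in mice. The tumor/heart Dox ratio was normalized to the ratio obtained with free Dox.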
A short description of data set [8]: Biodistribution in tumor in mouse bearing human HT1080 relative to doxorubicin. The class given is ADME, organism-based, Neoplasm. The following applies: in vivo. In short, it runs like this: as §1
In data set [9] the test system is Bone marrow. The experiment in a line: Bone marrow toxicity in mouse bone marrow assessed as reticulocyte count at 2 umol/kg qd for 10 days. The data set is classed as tissue-based. The following applies: in vivo, 240 h. In a few lines: (§2)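 Mice were dosed once daily for 10 days (qdx10). Marrow toxicity was read out as the reticulocyte level, expressed as a percentage, and compared with vehicle-treated mice.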

Data set [10] deals with Bone marrow. The experiment in a line: Bone marrow toxicity in mouse bone marrow assessed as reticulocyte count at 4 umol/kg qd for 10 days. The data set is classed as tissue-based. The note with it: in vivo, 240 h. In a few lines: as §2
The test system of data set [11] is Bone marrow. The experiment in a line: Bone marrow toxicity in mouse bone marrow assessed as reticulocyte count at 6 umol/kg qd for 10 days. The class given is tissue-based. The note with it: in vivo, 240 h. In a few lines:
as §2

Data set [12] relates to Bone marrow. Briefly: Bone marrow toxicity in mouse bone marrow assessed as reticulocyte count at 14 umol/kg qd for 10 days. The class given is tissue-based. The following applies: in vivo, 240 h. In short, it runs like this: as §2

Values after ≈ are worked out from the molar mass of the structure shown. Numbered stars: 1 amine (or outer) side, 2 acyl side, 3 side chain; on linkers, the order of the positions; unused ones are H or OH. Square brackets hold non-standard residues; d marks the D form. Peptide text beside a SMILES is read from it. * marks the point of attachment. ξ: configuration not given here. Doxorubicin(3'-N) = COc1cccc2c1C(=O)c1c(O)c3c(c(O)c1C2=O)C[C@@](O)(C(=O)CO)C[C@@H]3O[C@H]1C[C@H](N*)[C@H](O)[C@H](C)O1; X4 = O=C(c1cc(S(=O)(=O)O)cc(S(=O)(=O)O)c1)*; Cit = NC(=O)NCCC[C@H](N)C(=O)O; Suc = O=C(CCC(=O)[*:2])[*:1]; X5 = O=C(CS(=O)(=O)O)*; ξP = O=C(O)C1CCCN1; Bn = c1ccc(C*)cc1

Chain of Matrix metalloproteinase-9 (Homo sapiens) (P14780 whole entry): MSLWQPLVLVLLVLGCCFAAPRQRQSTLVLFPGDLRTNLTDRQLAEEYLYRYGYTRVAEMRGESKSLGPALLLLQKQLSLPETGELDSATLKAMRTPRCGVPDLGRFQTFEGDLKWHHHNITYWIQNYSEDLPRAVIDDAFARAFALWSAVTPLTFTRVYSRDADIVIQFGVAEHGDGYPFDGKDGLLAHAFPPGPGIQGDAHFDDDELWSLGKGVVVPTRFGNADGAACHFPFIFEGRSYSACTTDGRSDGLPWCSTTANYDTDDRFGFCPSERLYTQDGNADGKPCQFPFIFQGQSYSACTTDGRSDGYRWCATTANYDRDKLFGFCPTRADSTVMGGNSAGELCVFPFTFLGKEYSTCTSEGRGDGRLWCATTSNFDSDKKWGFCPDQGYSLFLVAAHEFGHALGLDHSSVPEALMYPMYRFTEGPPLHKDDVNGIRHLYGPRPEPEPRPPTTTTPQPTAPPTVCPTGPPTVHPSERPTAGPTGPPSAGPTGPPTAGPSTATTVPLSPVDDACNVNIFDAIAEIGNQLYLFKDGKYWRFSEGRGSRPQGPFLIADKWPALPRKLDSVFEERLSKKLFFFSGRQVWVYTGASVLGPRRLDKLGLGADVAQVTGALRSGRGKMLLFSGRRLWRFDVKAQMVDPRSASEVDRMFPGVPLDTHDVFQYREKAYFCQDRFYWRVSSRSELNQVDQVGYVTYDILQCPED
Chain of 72 kDa type IV collagenase (Homo sapiens) (P08253 110-660 limits assumed): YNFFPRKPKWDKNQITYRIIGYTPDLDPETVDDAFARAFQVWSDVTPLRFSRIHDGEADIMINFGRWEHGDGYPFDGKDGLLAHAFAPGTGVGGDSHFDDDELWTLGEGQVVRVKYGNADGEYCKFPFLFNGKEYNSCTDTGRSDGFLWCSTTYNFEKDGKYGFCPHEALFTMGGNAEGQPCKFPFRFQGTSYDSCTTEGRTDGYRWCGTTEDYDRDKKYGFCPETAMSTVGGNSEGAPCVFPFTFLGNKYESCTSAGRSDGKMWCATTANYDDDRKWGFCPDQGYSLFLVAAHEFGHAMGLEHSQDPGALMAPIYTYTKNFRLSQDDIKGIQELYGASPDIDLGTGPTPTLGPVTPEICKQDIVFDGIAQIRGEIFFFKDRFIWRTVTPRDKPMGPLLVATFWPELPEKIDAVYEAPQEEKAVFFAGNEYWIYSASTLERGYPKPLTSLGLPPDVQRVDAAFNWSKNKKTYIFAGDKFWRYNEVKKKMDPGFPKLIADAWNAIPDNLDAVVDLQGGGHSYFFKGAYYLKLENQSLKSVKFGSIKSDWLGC
Chain of Neprilysin (Homo sapiens) (P08473 whole entry): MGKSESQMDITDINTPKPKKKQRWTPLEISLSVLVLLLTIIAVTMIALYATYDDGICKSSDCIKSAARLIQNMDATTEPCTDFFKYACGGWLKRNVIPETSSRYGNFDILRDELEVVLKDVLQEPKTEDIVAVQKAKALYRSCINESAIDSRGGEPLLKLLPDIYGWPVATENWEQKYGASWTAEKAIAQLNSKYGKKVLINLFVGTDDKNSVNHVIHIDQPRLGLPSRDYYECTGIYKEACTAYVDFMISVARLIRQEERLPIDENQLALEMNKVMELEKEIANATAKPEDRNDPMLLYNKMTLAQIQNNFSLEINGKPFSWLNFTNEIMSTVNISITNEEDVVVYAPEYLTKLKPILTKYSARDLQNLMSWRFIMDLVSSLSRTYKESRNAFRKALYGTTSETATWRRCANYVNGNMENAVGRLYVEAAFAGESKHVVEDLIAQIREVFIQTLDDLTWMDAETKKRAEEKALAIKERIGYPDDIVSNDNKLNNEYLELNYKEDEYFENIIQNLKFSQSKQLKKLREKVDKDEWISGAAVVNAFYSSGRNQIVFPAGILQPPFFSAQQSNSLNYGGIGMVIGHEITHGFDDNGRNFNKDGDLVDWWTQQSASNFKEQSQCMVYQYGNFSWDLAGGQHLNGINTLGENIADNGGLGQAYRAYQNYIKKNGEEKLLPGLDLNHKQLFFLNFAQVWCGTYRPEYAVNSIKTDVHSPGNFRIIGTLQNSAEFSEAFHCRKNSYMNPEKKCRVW

As for `COc1cccc2c1C(=O)c1c(O)c3c(c(O)c1C2=O)C[C@@](O)(C(=O)CO)C[C@@H]3O[C@H]1C[C@H](NC(=O)[C@H](CC(C)C)NC(=O)[C@H](Cc2ccc(O)cc2)NC(=O)[C@H](COCc2ccccc2)NC(=O)CNC(=O)[C@H](CC(C)C)NC(=O)C2CCCN2C(=O)CCC(=O)O)[C@H](O)[C@H](C)O1` (stereo partly drawn) (Suc-[ξP]LGS(Bn)YL-{Doxorubicin(3'-N)}), the Ratio in data set [1] was 20; in data set [2], 52; in data set [3], 89; in data set [4] it was less than 1. Further, in data set [5], the remaining at 6 h came to 100%. Besides, the solubility in [6] was determined as 1400 µg/mL (≈ 1030 µM).

In the case of `COc1cccc2c1C(=O)c1c(O)c3c(c(O)c1C2=O)C[C@@](O)(C(=O)CO)C[C@@H]3O[C@H]1C[C@H](NC(=O)[C@H](CC(C)C)NC(=O)[C@H](Cc2ccc(O)cc2)NC(=O)[C@@H](NC(=O)CNC(=O)[C@H](CO)NC(=O)[C@@H]2CCCN2C(=O)c2cc(S(=O)(=O)O)cc(S(=O)(=O)O)c2)[C@@H](C)OCc2ccccc2)[C@H](O)[C@H](C)O1` (X4-PSGT(Bn)YL-{Doxorubicin(3'-N)}), the Ratio in data set [1] is 114; in [2], greater than 120; in data set [3] it was greater than 120; in data set [4], less than 1; in data set [7], 13. The remaining at 6 h in [5] worked out at 100%. The molecule also yielded a Drug uptake in data set [8] of 600 pmol/g.

Turning to `COc1cccc2c1C(=O)c1c(O)c3c(c(O)c1C2=O)C[C@@](O)(C(=O)CO)C[C@@H]3O[C@H]1C[C@H](NC(=O)[C@H](CC(C)C)NC(=O)[C@H](Cc2ccc(O)cc2)NC(=O)[C@H](COCc2ccccc2)NC(=O)CNC(=O)[C@H](CC(C)C)NC(=O)[C@@H]2CCCN2C(=O)CS(=O)(=O)O)[C@H](O)[C@H](C)O1` (X5-PLGS(Bn)YL-{Doxorubicin(3'-N)}), the Ratio is 37 in data set [1]; 25 in data set [2]; 111 in data set [3]; less than 1 in data set [4]; 16 in data set [7]. Besides, the remaining at 6 h in [5] amounted to 90%. The same molecule had a solubility in data set [6] greater than 2400 µg/mL. Further, the Drug uptake in data set [8] amounted to 1500 pmol/g.

`COc1cccc2c1C(=O)c1c(O)c3c(c(O)c1C2=O)C[C@@](O)(C(=O)CO)C[C@@H]3O[C@H]1C[C@H](NC(=O)[C@H](CC(C)C)NC(=O)[C@H](Cc2ccc(O)cc2)NC(=O)[C@H](COCc2ccccc2)NC(=O)CNC(=O)[C@H](CCCNC(N)=O)NC(=O)[C@@H]2CCCN2C(=O)CS(=O)(=O)O)[C@H](O)[C@H](C)O1` (X5-P[Cit]GS(Bn)YL-{Doxorubicin(3'-N)}): the Ratio is 25 in [1], 38 in data set [2], 56 in data set [3] and less than 1 in [4]. For the same molecule, the remaining at 6 h in data set [5] is 29%. Also, the solubility in data set [6] is greater than 2300 µg/mL.

In the case of `COc1cccc2c1C(=O)c1c(O)c3c(c(O)c1C2=O)C[C@@](O)(C(=O)CO)C[C@@H]3O[C@H]1C[C@H](N)[C@H](O)[C@H](C)O1` [DOXORUBICIN], the Activity in the data set on Bone marrow [9] is given as 0.4%; in the data set with Bone marrow [10], 0.1%; in the data set with Bone marrow [11], 0.3%; in the data set on Bone marrow [12] it was 0.2%. Moreover, the Ratio in data set [7] amounted to 1. This molecule came in with a Drug uptake in data set [8] of 1600 pmol/g.

Usually solubility stands for the dissolved amount per volume that the medium holds. A high value points to a readily soluble substance.
